Assay results published in article PMC7919060 (ACS chemical neuroscience, 2020).
Where a name gives a salt, the structure may show the parent alone. Read-outs that look alike come from different tables or passages of the source.

Experiments:
[1] = Mouse pharmacokinetics, single IP dose 10 mg/kg; type: in vivo, CD-1 mice
brain GlcCer [2] = settings: normal mice, 60 mg/kg; cited from earlier work
MDR1-MDCK cell monolayer = assay: Permeability and efflux in MDR1-MDCK cell monolayer; type: in vitro ADME
[3] = Stability to mouse liver microsomes; type: in vitro ADME; settings: CD-1, mouse, pH 7.4
Summary of the method: (§1)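 Test compound at 1 μM with 0.5 mg/mL liver microsomes (CD-1 mouse or human), 1.7 mM β-NADPH, 0.1 M phosphate pH 7.4, 3.3 mM MgCl₂, 37 °C, final DMSO <0.1%. Aliquots at 0–60 min (seven points) were quenched in cold acetonitrile with internal standard. Parent remaining was measured by LC-MS/MS. Half-life was taken from ln(remaining) versus time.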

[4] = Stability to human liver microsomes; type: in vitro ADME; settings: pH 7.4
Summary of the method: as §1

brain GlcCer and GlcSph = type: in vivo, D409V/D409V mice of C57BL/6 background; settings: CBE mice
Summary of the method: (§2)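 Gba D409V/D409V mice (C57BL/6 background) received CBE 25 mg/kg IP daily for 14 days from postpartum day 15. Test compound (10 mg/kg qd IP, citrate-saline) or buffer alone was coadministered; 8–11 mixed-gender mice per group. Sacrifice was 2 h after final dose. Brain GlcCer and GlcSph were separated from galactosyl analogues and quantified by LC-MS/MS. Values were normalised to tissue weight (pmol/mg) relative to vehicle controls; Student's t test.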

[5] = type: in vivo, D409V/D409V mice of C57BL/6 background; settings: both, C57BL/6 (Gba D409V/D409V), mouse, ip, 10 mg/kg
Summary of the method: as §2

P-glycoprotein (MDR1) = assay: Permeability and efflux in MDR1-MDCK cell monolayer; type: in vitro ADME; settings: dog, MDCK-MDR1
brain GlcCer [6] = assay: In vivo reduction of brain glucosylceramide in normal mice; settings: normal C57BL/6 mice, IP
Summary of the method: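 Female or male C57BL/6 mice, 6–8 weeks old, on regular chow, given test compound or vehicle IP daily for 3 days. Injection volume was 1% of body weight. Two dose-response runs were done: 30, 10, 1 mg/kg and 1.0–0.03 mg/kg. Whole brain was homogenised in sucrose buffer, then chloroform/methanol extracted and subjected to alkaline methanolysis. Extract was normalised to 2 μmol phospholipid phosphate. GlcCer was quantified by HPTLC against standards.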

[7] = mouse, IP, 10 mg/kg, single dose

SMILES	brain AUC [1, 7]	half-life at 1 μM [3]	half-life at 1 μM [4]	reduction in brain GlcCer (brain GlcCer and GlcSph; IP 10 mg/kg qd for 14 days)	reduction in brain GlcSph (brain GlcCer and GlcSph; IP 10 mg/kg qd for 14 days)	concentration at 2 h ([5]; brain)	concentration at 2 h ([5]; spleen)	Papp A→B (P-glycoprotein (MDR1))	Papp B→A (P-glycoprotein (MDR1))	also measured
O=C(CC1Cc2ccccc2C1)N[C@H](CN1CCCC1)[C@H](O)c1ccc2c(c1)OCCO2 [Compound 2]	36 ng·h/g	–	–	–	–	–	–	–	–	cumulative B/P ratio (brain AUC/plasma AUC) [1, 7]: 0.11; plasma AUC [1, 7]: 317 ng·h/mL; reduction in brain GlcCer (brain GlcCer [2]): 17%; efflux ratio (MDR1-MDCK cell monolayer; MDR1-MDCK cell monolayer): 298; Papp A-B (MDR1-MDCK cell monolayer; MDR1-MDCK cell permeability): 0.14 ×10⁻⁶ cm/s; Papp B-A (MDR1-MDCK cell monolayer; MDR1-MDCK cell permeability): 40.8 ×10⁻⁶ cm/s
CC(C)(NC(=O)O[C@@H]1CN2CCC1CC2)c1csc(-c2ccc(F)cc2)n1 [Compound 3, reference compound]	6188 ng·h/g	> 60 min	> 60 min	26%	35%	493 ng/g	4570 ng/g	0.58 ×10⁻⁶ cm/s	49 ×10⁻⁶ cm/s	AUC ([1]; female, CD-1, mouse, plasma, ip, 10 mg/kg): 7160 ng·h/mL
O=C(CC1Cc2ccccc2C1)N[C@H](CN1CCCC1)[C@H](O)c1ccc(OC(F)(F)F)cc1 [Compound 17, 2-(2,3-Dihydro-1H-inden-2-yl)-N-((1R,2R)-1-hydroxy-3-(pyrrolidin-1-yl)-1-(4-(trifluoromethoxy)phenyl)propan-2-yl)acetamide]	1046 ng·h/g	37 min	–	19%	39%	134 ng/g	4880 ng/g	0.95 ×10⁻⁶ cm/s	56.6 ×10⁻⁶ cm/s	increase in overall brain exposure vs 2 ([1]; mouse, IP, 10 mg/kg, brain AUC relative to 2): ~30 fold; total brain exposure (AUC) as percentage of that of Genz-682452 ([1]; mouse, single 10 mg/kg IP dose): about 20%; reduction in brain GlcCer (brain GlcCer [6]; 1 mg/kg for 3 days): about 34%; reduction in brain GlcCer (printed as negative change) (brain GlcCer [6]; 30 mg/kg for 3 days): −41%; effect on brain levels of galactosylceramide and galactosylsphingosine (brain GlcCer and GlcSph; selectivity vs galactosylceramide synthase, data not shown): lack of effect
CCCCCCCC(=O)N[C@H](CN1CCCC1)[C@H](O)c1ccc2c(c1)OCCO2 [eliglustat, eliglustat tartrate, reference compound]	–	–	12.5 min	–	–	–	–	–	–	activity on brain glycosphingolipids in CBE mouse assay (brain GlcCer and GlcSph; IP 10 mg/kg qd for 14 days): inactive
